One assay addresses Coagulation factor X (Homo sapiens, UniProt P00742). Briefly: Inhibition of human factor 10a using chromogenic spectrozyme F10a as substrate after 10 mins by spectrophotometry. A digest of the protocol:
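Human plasma FXa pre-incubated 10 min at 37 °C with inhibitor (twelve concentrations, 0.015–500 μM in well) in pH 7.4 buffer, then Spectrozyme FXa added. Initial rate of A405 rise gives residual activity relative to no-inhibitor control. Duplicate or triplicate; logistic fit gives IC50, efficacy and Hill slope. Organic solvent held constant, <2.5% v/v.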

In the next assay the target is Prothrombin (Homo sapiens, UniProt P00734). As to the kind of experiment: Inhibition of human factor 2a using chromogenic spectrozyme TH as substrate after 10 mins by spectrophotometry.
A further assay addresses T1, Coagulation factor VII (Homo sapiens, UniProt P08709).
T1 sequence (P08709 whole entry): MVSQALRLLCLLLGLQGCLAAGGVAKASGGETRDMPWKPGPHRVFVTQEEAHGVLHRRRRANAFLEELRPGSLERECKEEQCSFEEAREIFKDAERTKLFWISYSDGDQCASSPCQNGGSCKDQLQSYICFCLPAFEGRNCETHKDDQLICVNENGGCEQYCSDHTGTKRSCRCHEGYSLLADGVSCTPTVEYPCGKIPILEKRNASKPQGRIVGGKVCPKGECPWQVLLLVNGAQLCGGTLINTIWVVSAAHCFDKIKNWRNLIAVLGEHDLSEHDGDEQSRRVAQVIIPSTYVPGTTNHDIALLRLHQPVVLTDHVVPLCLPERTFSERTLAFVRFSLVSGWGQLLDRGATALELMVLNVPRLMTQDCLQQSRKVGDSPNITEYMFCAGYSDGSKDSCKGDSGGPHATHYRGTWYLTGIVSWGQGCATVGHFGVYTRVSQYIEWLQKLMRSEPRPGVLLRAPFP
Briefly: Inhibition of human factor 7a using chromogenic spectrozyme 7a as substrate after 10 mins by spectrophotometry.

The target of a further assay is Coagulation factor IX (Homo sapiens, UniProt P00740). As to the kind of experiment: Inhibition of human factor 9a using chromogenic spectrozyme 9a as substrate after 10 mins by spectrophotometry.
The target of another assay is Coagulation factor XI (Homo sapiens, UniProt P03951). Briefly: Inhibition of human factor 11a using chromogenic S2366 as substrate after 10 mins by spectrophotometry.
The next assay concerns the target T2, Coagulation factor XII (Homo sapiens, UniProt P00748).
T2 sequence (P00748 whole entry): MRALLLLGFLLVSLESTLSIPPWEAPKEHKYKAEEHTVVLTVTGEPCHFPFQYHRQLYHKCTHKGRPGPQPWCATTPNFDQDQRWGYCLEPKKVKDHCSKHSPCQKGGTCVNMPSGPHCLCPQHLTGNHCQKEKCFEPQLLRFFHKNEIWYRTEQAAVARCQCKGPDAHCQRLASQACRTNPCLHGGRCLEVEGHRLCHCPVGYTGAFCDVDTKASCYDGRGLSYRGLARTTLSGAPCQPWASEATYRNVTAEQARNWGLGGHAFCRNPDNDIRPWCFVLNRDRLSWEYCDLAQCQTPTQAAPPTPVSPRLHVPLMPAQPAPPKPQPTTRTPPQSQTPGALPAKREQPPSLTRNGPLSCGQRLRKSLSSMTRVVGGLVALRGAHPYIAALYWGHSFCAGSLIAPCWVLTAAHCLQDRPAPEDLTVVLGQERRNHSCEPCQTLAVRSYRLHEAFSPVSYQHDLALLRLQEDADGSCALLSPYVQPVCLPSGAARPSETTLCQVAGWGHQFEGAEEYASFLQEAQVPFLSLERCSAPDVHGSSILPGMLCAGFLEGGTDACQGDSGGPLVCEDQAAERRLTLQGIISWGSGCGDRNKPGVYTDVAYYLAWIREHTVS
As to the kind of experiment: Inhibition of factor 12a using chromogenic spectrozyme 12a as substrate after 10 mins by spectrophotometry.

The nature of assay [1]: Inhibition of bovine trypsin using chromogenic S2222 as substrate after 10 mins by spectrophotometry. More on the design: species or system Bos taurus.
In a further assay the target is Chymotrypsinogen A (Bos taurus, UniProt P00766). As to the kind of experiment: Inhibition of bovine alpha-chymotrypsin using chromogenic spectrozyme CTY as substrate after 10 mins by spectrophotometry.
For assay [2], the species on record is Homo sapiens. As to the kind of experiment: Selectivity index ratio of IC50 for human factor 2a to IC50 for human factor 10a.
Assay [3] is filed under the species Homo sapiens. As to the kind of experiment: Selectivity index ratio of IC50 for human factor 7a to IC50 for human factor 10a.
The species named for assay [4] is Homo sapiens. As to the kind of experiment: Selectivity index ratio of IC50 for human factor 9a to IC50 for human factor 10a.
The species entered for assay [5] is Homo sapiens. Briefly: Selectivity index ratio of IC50 for human factor 11a to IC50 for human factor 10a.
For assay [6], the species on record is Homo sapiens. As to the kind of experiment: Selectivity index ratio of IC50 for factor 12a to IC50 for human factor 10a.
Assay [7] is described as follows: Selectivity index ratio of IC50 for bovine trypsin to IC50 for human factor10a.
Assay [8] can be described thus: Selectivity index ratio of IC50 for bovine alpha-chymotrypsin to IC50 for human factor10a.
Assay [9] relates to Plasma. As to the kind of experiment: Anticoagulant activity in human plasma assessed as concentration required to double the activated […] time incubated for 4 mins prior to CaCl2-challenge by fibrometry. Format: functional.
Assay [10] has as its system Plasma. As to the kind of experiment: Anticoagulant activity in human plasma assessed as concentration required to double the prothrombin time incubated for 30 s prior to thromboplastin addition by fibrometry.

Consider one compound from ChEMBL document CHEMBL2040721, “Potent direct inhibitors of factor Xa based on the tetrahydroisoquinoline scaffold” (Eur J Med Chem, 2012).

The structures appear in SMILES notation.

Sequence of Coagulation factor X (P00742 41-179 limits assumed): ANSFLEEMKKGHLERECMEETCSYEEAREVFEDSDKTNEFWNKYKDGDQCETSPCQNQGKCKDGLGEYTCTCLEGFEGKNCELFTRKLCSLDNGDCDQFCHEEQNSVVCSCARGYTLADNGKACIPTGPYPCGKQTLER
Sequence of Coagulation factor X (P00742 235-488 limits assumed): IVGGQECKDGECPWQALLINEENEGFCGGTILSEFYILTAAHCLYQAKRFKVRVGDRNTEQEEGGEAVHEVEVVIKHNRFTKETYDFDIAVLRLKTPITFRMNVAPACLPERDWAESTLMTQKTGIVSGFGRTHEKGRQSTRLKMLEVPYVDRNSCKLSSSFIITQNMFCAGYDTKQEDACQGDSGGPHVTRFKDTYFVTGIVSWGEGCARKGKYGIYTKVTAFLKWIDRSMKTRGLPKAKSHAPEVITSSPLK
Sequence of Coagulation factor IX (P00740 47-191 limits assumed): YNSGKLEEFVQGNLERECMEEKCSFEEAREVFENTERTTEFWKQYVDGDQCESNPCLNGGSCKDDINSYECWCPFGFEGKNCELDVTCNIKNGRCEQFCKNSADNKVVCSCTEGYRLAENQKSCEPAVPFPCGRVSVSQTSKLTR
Sequence of Coagulation factor IX (P00740 227-461 limits assumed): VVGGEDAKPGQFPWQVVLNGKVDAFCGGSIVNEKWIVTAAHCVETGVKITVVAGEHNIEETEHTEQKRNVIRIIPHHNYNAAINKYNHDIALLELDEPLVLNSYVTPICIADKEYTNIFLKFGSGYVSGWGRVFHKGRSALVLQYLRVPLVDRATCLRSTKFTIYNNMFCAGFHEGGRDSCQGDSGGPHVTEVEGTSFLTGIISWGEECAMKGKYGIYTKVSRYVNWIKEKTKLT
Sequence of Coagulation factor XI (P03951 19-387 limits assumed): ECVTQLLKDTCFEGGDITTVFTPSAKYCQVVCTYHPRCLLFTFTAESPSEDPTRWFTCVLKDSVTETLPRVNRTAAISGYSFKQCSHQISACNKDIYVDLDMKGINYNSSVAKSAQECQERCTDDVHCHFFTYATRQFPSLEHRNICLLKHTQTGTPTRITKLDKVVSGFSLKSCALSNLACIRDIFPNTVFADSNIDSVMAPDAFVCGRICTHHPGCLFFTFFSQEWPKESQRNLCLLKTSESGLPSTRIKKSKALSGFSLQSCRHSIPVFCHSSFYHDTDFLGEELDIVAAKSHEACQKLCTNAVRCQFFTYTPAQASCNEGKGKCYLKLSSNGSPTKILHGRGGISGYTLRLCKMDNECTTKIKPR
Sequence of Coagulation factor XI (P03951 388-625 limits assumed): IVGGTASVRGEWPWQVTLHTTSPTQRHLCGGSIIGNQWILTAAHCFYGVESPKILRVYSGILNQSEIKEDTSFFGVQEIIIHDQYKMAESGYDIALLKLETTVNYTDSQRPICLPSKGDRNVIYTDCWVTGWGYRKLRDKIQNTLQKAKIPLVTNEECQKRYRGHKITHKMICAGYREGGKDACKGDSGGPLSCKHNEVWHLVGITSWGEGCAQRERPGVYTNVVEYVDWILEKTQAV

For the compound `O=C(Nc1ccc(N2CCOCC2=O)cc1)[C@H]1Cc2ccccc2CN1C(=O)Cc1ccc(Cl)cc1`, the IC50 (as a rule, the concentration that inhibits the measured activity by half) against Coagulation factor X was 0.27 µM; against Prothrombin, greater than 500 µM; on Coagulation factor VII, greater than 1000 µM; against Coagulation factor IX, greater than 1000 µM; on Coagulation factor XI, greater than 500 µM; on Coagulation factor XII, greater than 500 µM. In addition, the IC50 in assay [1] is greater than 100 µM; on Chymotrypsinogen A, 75.3 µM. Also, the Ratio IC50 is greater than 1850 in the assay listed under Homo sapiens [2]; greater than 3700 in the assay listed under Homo sapiens [3]; greater than 3700 in the assay filed under Homo sapiens [4]; greater than 1850 in the assay listed under Homo sapiens [5]; greater than 1850 in the assay filed under Homo sapiens [6]; greater than 370 in assay [7]. The Ratio IC50 in assay [8] was 279. Besides, in the assay with Plasma [9], the 2aPTT was 20.2 µM. The 2PT with Plasma [10] was 17.1 µM.
